PPC-1+TRAIL kill = compounds killing PPC-1 cancer cells with TRAIL present (potentiator screen, no TRAIL-free arm); AID 1443; cell killing (% activity), % at 4 µM or 5 µM; PPC-1 cells + TRAIL, ATPLite viability luminescence; 0.41% of 220,000 active;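 active means cell killing above 50% in the first pass at 4 µM, then a duplicate retest at 5 µM averaging 50% or more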;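 further: plate controls were cells with TRAIL plus DMSO for no effect and medium-only wells lacking cells for full effect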
FLuc stim CS = affects firefly luciferase, flagging false hits in luciferase stimulation screens; P08659; ATPlite luciferase biochemical, luminescence, 10 min; 0 = ATP-free wells, 1 = DMSO control; activation factor at 10 µM; 200,000 tested, under 10 active;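 active means luciferase activation factor, scaled between plate controls, of at least 2 with compound at 10 µM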
Target sequence (P08659 whole entry, looked up): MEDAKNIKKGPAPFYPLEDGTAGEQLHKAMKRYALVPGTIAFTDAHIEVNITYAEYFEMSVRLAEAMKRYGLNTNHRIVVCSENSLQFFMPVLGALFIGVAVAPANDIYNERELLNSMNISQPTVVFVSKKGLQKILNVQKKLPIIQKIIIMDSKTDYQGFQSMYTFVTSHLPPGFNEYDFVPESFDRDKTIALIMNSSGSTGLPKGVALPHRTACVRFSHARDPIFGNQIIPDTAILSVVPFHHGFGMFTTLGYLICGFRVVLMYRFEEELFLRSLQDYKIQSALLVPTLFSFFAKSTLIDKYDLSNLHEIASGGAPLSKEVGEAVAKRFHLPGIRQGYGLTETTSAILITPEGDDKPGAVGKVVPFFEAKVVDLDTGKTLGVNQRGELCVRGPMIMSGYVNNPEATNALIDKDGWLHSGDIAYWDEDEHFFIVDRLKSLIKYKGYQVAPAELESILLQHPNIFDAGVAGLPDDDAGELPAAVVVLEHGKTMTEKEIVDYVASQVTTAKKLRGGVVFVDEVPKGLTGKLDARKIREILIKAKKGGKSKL
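System: cell-free luciferase reagent; medium: PBS as buffer for the ATP substrate; doses: test compounds dosed from 2 mM stocks in 100% DMSO; incubation: 10 min, room temperature; measured by: luminescence from luciferase reaction; read-out: luciferase activation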
FLuc inh counter = inhibits firefly luciferase, flagging false hits in luciferase inhibition screens; P08659; ATPLite firefly luciferase biochemical luminescence, 10 min; inhibition, % at 10 µM; 1.5% of 200,000 active;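 active means inhibition above about 50% when tested at 10 µM, limit read from the data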
C8 TRAIL sens = sensitizes caspase-8 expressing cells to TRAIL. NB7+C8 cells + TRAIL, ATPlite viability luminescence. inhibition (viability loss, TRAIL sensitization), % at 10 µM. 1% of 360,000 active;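 active means compounds causing at least 50% loss of cell viability in the single-dose screen, relative to plate controls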
Starred values were filed as active, the others as inactive; · = no result given. The list is not random: actives were taken first. Their share in the collection is about 1.5%.

SMILES	PPC-1+TRAIL kill	FLuc stim CS	FLuc inh counter	C8 TRAIL sens
COc1ccc(/C=C/C(=O)c2ccoc2)cc1	10	0.6	45	-1
Cc1noc2ncnc(Sc3ccccc3Cl)c12	4	1	3	-17
Cc1ccc(C(=O)/C=C2\NCCNC2=O)cc1	31	0.3	67*	30
Fc1ccc(-c2csc(Nc3ccccn3)n2)c(F)c1	·	·	·	57*
O=C(Nc1cccc([N+](=O)[O-])c1)Nc1ccc2c(c1)OCCO2	22	0.6	36	31
c1ccc(COc2ccc(OCCN3CCCC3)cc2)cc1	30	1	0	26
O=C(COc1ccccc1)Nc1ccc(Cl)cc1Cl	10	0.5	50*	·
COn1c(SC2CCCCC2)nc2ccccc2c1=O	-7	1	-5	67*
c1ccc(-c2nnc(NC3=NCCC3)o2)cc1	40	0.3	66*	33
COc1ccccc1C(=O)Nc1nc2ccccc2[nH]1	·	·	·	96*
CSc1nc(NCCN(C)C)c2sc3nc(-c4ccco4)c4c(c3c2n1)CCC4	·	·	·	83*
Cc1cc(NC(=O)c2ccc(Cl)cc2)c(C)cc1O	33	0.5	53*	15
CC(C)(C)C1CCc2c(sc(NC(=O)c3cccs3)c2C(N)=O)C1 (configuration not stated)	24	0.4	58*	42
CN(C)C1(CNC(=O)C2CCN(S(=O)(=O)c3cc(Cl)ccc3Cl)CC2)CCCCC1	·	·	·	9
CC(=O)Nc1sc2c(c1C#N)CCCC2	5	1.1	-5	1
COCC(=O)Nc1cc(C(=O)Nc2ccccc2)ccc1Cl	18	0.7	27	·
COC(=O)c1c[nH]c2c1-c1cc(C(=O)OCc3ccccc3)n(S(=O)(=O)c3ccc(C)cc3)c1C(=O)C2=O	·	·	·	70*
CCC(=O)Nc1ccc(-c2ccc(N3CCC(C)CC3)nn2)cc1	·	·	·	14
Cc1cc2nc(-c3ccc(SCC(=O)Nc4ccc(S(=O)(=O)N5CCCC5)cc4)nc3)[nH]c2cc1C	63*	0.3	72*	72*
Cc1ccccc1-c1cc2nc(C)c(Cl)c(=O)n2[nH]1	·	·	·	6
O=C(O)CCCCCNC(=O)C(=O)C1C(=O)Nc2ccccc21 (configuration not stated)	6	·	·	-1
COC(=O)CNc1c(-c2ccccn2)nc2ccc(Br)cn12	31	0.2	77*	21
N#CCC(=O)Nc1ccc(C(=O)OCC(=O)C23CC4CC(CC(C4)C2)C3)cc1	·	·	·	5
CCCCNC(=S)Nc1ccc(OC)nc1	8	1	-5	5
CC(C)c1ccc2[nH]c(O)c(N=NC(=O)c3cccc(S(=O)(=O)Nc4cccc(Cl)c4)c3)c2c1	6	·	·	50*
SMILES	PPC-1+TRAIL kill	FLuc stim CS	FLuc inh counter	C8 TRAIL sens
O=C(CCN1C(=O)NC2(CCCC2)C1=O)Nc1ccc(Sc2ccc(Br)cc2)cc1	·	·	·	9
CCOC(=O)c1ccc(N/C=C\C(=O)c2cccc(OC)c2)cc1	26	0.9	11	11
CCN(CC)c1ccc(/C=N/NC(=O)c2cnccn2)cc1	36	0.3	66*	21
O=C(N/N=C/C(Br)=C\c1ccccc1)c1cccs1	11	·	·	-3
COc1cccc(C2(O)CC(C(F)(F)F)=NN2C(=O)c2ccccn2)c1 (configuration not stated)	11	1	-1	-4
CC1CN(C(=O)COC(=O)c2ccc(C#N)cc2)CC(C)O1 (configuration not stated)	·	·	·	-18
CC1N/C(=C\C(=O)c2ccccc2)N(O)C1(C)C (configuration not stated)	11	0.4	63*	24
O=C(Nc1ccc(N2CCCC2)cc1)c1ccccc1F	28	0.3	71*	-8
Cc1cccc(NC(=O)c2ccc3nccnc3c2)n1	·	·	·	11
Cc1ccc(C(=O)Nc2ccc3c(c2)OCO3)cc1	72*	0.1	88*	74*
NC(=O)c1ccc(SCC(=O)OCC(=O)NC2CCCCCCC2)c([N+](=O)[O-])c1	·	·	·	1
Oc1ccc(N=Nc2ccc3c(c2)OCCO3)c2cccnc12	24	0.7	28	30
O=C(CNC(=O)c1ccco1)OCC(=O)c1ccc(Br)cc1	·	·	·	-20
CCCCOC(C)n1cc(F)c(=O)[nH]c1=O (configuration not stated)	7	1.1	-7	-7

Screens: PubChem, Sanford-Burnham Center for Chemical Genomics
